Among the data in ChEMBL document CHEMBL1764968, “Structural simplification of bioactive natural products with multicomponent synthesis. 3. Fused uracil-containing heterocycles as novel topoisomerase-targeting agents” (2011) are GI50 values, retold here.

In one assay the test system is HeLa. Briefly: Cytotoxicity against human HeLa cells after 72 hrs by MTT assay. The assay is classed as functional. The method, boiled down:
(§1)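 Cells plated 24 h in 96-well plates at 10,000–40,000 cells/mL depending on line. U373 grown in MEM, other lines in RPMI, both with 5% heat-inactivated FCS. Cells exposed to compounds (or none, control) for 72 h. MTT reduction to formazan read at 570 nm against 630 nm reference. Sextuplicate per condition.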
On the technique in general: Tetrazolium dyes change colour on reduction, which living cells bring about.

The test system of a further assay is Jurkat. Briefly: Cytotoxicity against human Jurkat cells after 72 hrs by MTT assay. The assay is classed as functional. In a few lines:
as §1

For another assay, the system named is MCF7. The assay is described as follows: Cytotoxicity against human MCF7 cells after 72 hrs by MTT assay. It counts as functional. The note with it: MCF7, 72 h. In a few lines: as §1
In a further assay the test system is A549. Briefly: Cytotoxicity against human A549 cells after 72 hrs by MTT assay. The assay is classed as functional. The note with it: A549, 72 h. The method, boiled down:
as §1

In the next assay the test system is LoVo. Briefly: Cytotoxicity against human LoVo cells after 72 hrs by MTT assay. The assay is classed as functional. In a few lines: as §1
Assay [1] in a line: Cytotoxicity against human U373 cells after 72 hrs by MTT assay. The assay is classed as functional, U-373MG ATCC. The note with it: U373 MG. The method, boiled down: as §1
Another assay relates to SK-MEL. Briefly: Cytotoxicity against human SK-MEL cells after 72 hrs by MTT assay. The assay is classed as functional. The method, boiled down:
as §1

A further assay relates to PC-3. The assay is described as follows: Cytotoxicity against human PC3 cells after 72 hrs by MTT assay. The assay is classed as functional. The note with it: PC-3, 72 h. The method, boiled down: as §1

For the compound `O=C1C2=C(Nc3[nH]c(=O)[nH]c(=O)c3C2c2ccc(Cl)c(Cl)c2)c2ccccc21` (stereo not drawn), the GI50 in the assay with HeLa came out at 5800 nM; in the assay with Jurkat, 350 nM; with MCF7, 800 nM; with A549, 590 nM; in the assay with LoVo it was 460 nM; in assay [1], 420 nM. The 50% growth inhibitory concentration (GI50) with SK-MEL stood at 500 nM; in the assay with PC-3, 6200 nM.

Consider `CC[C@@]1(O)C(=O)OCc2c1cc1n(c2=O)Cc2cc3ccccc3nc2-1` [CAMPTOTHECIN], for which the GI50 in the assay with HeLa was found to be 1300 nM; in the assay with Jurkat it was 90 nM; with MCF7, 6000 nM; in the assay with A549 it was 200 nM; in the assay with LoVo, 8 nM; in assay [1], 33 nM. The figures for the 50% growth inhibitory concentration (GI50) in the assay on SK-MEL and in the assay on PC-3 were 47 nM and 480 nM, respectively.

Regarding `O=C1c2ccccc2-c2nc3[nH]c(=O)[nH]c(=O)c3c(-c3ccc(F)cc3)c21`, the GI50 with HeLa was greater than 10000 nM; in the assay with Jurkat, 7400 nM; in the assay on MCF7 it was greater than 10000 nM; in the assay with A549, greater than 10000 nM; in the assay on LoVo, 3500 nM; in assay [1], 8700 nM. The 50% growth inhibitory concentration (GI50) in the assay with SK-MEL turned out to be 10000 nM; in the assay on PC-3, 9000 nM.

With `COc1ccc(-c2c3c(nc4[nH]c(=O)[nH]c(=O)c24)-c2ccccc2C3=O)cc1OC`, the 50% growth inhibitory concentration (GI50) in the assay on HeLa came to 530 nM; in the assay on Jurkat, 220 nM; in the assay on MCF7, 750 nM; with A549, 830 nM; with LoVo it was 440 nM; in assay [1], 600 nM. Besides, the figures for the 50% growth inhibitory concentration (GI50) with SK-MEL and with PC-3 were 470 nM and greater than 10000 nM, respectively.

For `COc1ccc(C2C3=C(Nc4[nH]c(=O)[nH]c(=O)c42)c2ccccc2C3=O)c(OC)c1OC` (stereo not drawn), the 50% growth inhibitory concentration (GI50) in the assay on HeLa was 350 nM; in the assay on Jurkat, 490 nM; with MCF7, 480 nM; with A549, 540 nM; in the assay on LoVo it was 220 nM; in assay [1] it was 260 nM. Also, the values for the GI50 with SK-MEL and with PC-3 were 400 nM and greater than 10000 nM, respectively.

Turning to `O=C1C2=C(Nc3[nH]c(=O)[nH]c(=O)c3C2c2ccc(F)cc2)c2ccccc21` (stereo not drawn), the concentration for 50% growth inhibition (GI50) in the assay with HeLa is greater than 10000 nM; in the assay with Jurkat, greater than 10000 nM; in the assay with MCF7, greater than 10000 nM; with A549, greater than 10000 nM; in the assay on LoVo it was 4600 nM; in assay [1] it was 5600 nM. In addition, the 50% growth inhibitory concentration (GI50) in the assay with SK-MEL came to 10000 nM; in the assay on PC-3, 4000 nM.

For `COc1ccc(C2C3=C(Nc4[nH]c(=O)[nH]c(=O)c42)c2ccccc2C3=O)cc1OC` (stereo not drawn), the GI50 came out at 600 nM in the assay with HeLa; 400 nM in the assay with Jurkat; 690 nM with MCF7; 4800 nM with A549; 800 nM in the assay with LoVo; 700 nM in assay [1]. The 50% growth inhibitory concentration (GI50) in the assay on SK-MEL was 860 nM; with PC-3, greater than 10000 nM.

`O=C1c2ccccc2-c2nc3[nH]c(=O)[nH]c(=O)c3cc21`: the GI50 in the assay with HeLa was greater than 10000 nM; in the assay on Jurkat, greater than 10000 nM; in the assay with MCF7, greater than 10000 nM; with A549 it was greater than 10000 nM; in the assay with LoVo, 9500 nM; in assay [1], 7500 nM. Moreover, the concentration for 50% growth inhibition (GI50) with SK-MEL is 10000 nM; in the assay on PC-3, greater than 10000 nM.

For the compound `COc1ccc(-c2c3c(nc4[nH]c(=O)[nH]c(=O)c24)-c2ccccc2C3=O)cc1`, the concentration for 50% growth inhibition (GI50) in the assay on HeLa was 5500 nM; with Jurkat, 960 nM; with MCF7, 2400 nM; with A549, greater than 10000 nM; in the assay on LoVo it was 870 nM; in assay [1], 2400 nM. For the same compound, the concentration for 50% growth inhibition (GI50) came to 4700 nM with SK-MEL and 880 nM in the assay on PC-3.

In the case of `COc1cc(C2C3=C(Nc4[nH]c(=O)[nH]c(=O)c42)c2ccccc2C3=O)cc(Br)c1OC` (stereo not drawn), the GI50 came out at 3800 nM in the assay on HeLa; 200 nM in the assay on Jurkat; 780 nM with MCF7; 480 nM with A549; 380 nM with LoVo; 370 nM in assay [1]. The values for the concentration for 50% growth inhibition (GI50) in the assay on SK-MEL and in the assay with PC-3 were 480 nM and greater than 10000 nM, respectively.

With `COc1cc(-c2c3c(nc4[nH]c(=O)[nH]c(=O)c24)-c2ccccc2C3=O)cc(Br)c1OC`, the GI50 with HeLa was 340 nM; in the assay on Jurkat it was 170 nM; in the assay on MCF7, 950 nM; with A549, 310 nM; in the assay on LoVo, 350 nM; in assay [1], 600 nM. The figures for the GI50 in the assay with SK-MEL and in the assay with PC-3 were 470 nM and greater than 10000 nM, respectively.

For `COc1ccc(-c2c3c(nc4[nH]c(=O)[nH]c(=O)c24)-c2ccccc2C3=O)c(OC)c1OC`, the 50% growth inhibitory concentration (GI50) with HeLa was found to be 310 nM; in the assay on Jurkat it was 470 nM; in the assay with MCF7 it was 470 nM; in the assay on A549, 260 nM; with LoVo, 350 nM; in assay [1], 360 nM. The GI50 with SK-MEL stood at 430 nM; in the assay on PC-3, 900 nM.

For the compound `COc1ccc(C2C3=C(Nc4[nH]c(=O)[nH]c(=O)c42)c2ccccc2C3=O)cc1` (stereo not drawn), the GI50 in the assay on HeLa is 6900 nM; in the assay on Jurkat, 870 nM; in the assay on MCF7, 3600 nM; in the assay with A549, 9200 nM; in the assay with LoVo, 2200 nM; in assay [1], 4100 nM. Also, the GI50 with SK-MEL was determined as 4800 nM; in the assay with PC-3, 3000 nM.

As to `O=C1C2=C(Nc3[nH]c(=O)[nH]c(=O)c3C2c2ccc(Cl)cc2Cl)c2ccccc21` (stereo not drawn), the concentration for 50% growth inhibition (GI50) is 950 nM in the assay with HeLa; 760 nM in the assay on Jurkat; 7000 nM with MCF7; 7400 nM in the assay on A549; 1400 nM in the assay on LoVo; 4200 nM in assay [1]. Moreover, the 50% growth inhibitory concentration (GI50) turned out to be 3900 nM with SK-MEL and 2400 nM in the assay on PC-3.

For `O=C1c2ccccc2-c2nc3[nH]c(=O)[nH]c(=O)c3c(-c3ccc(Cl)cc3Cl)c21`, the GI50 stood at 890 nM with HeLa; 810 nM in the assay on Jurkat; 7400 nM in the assay with MCF7; 7800 nM in the assay with A549; 2900 nM with LoVo; 4200 nM in assay [1]. The GI50 with SK-MEL was 3500 nM; in the assay on PC-3, 2800 nM.

Take `O=C1c2ccccc2-c2nc3[nH]c(=O)[nH]c(=O)c3c(-c3ccc(Cl)c(Cl)c3)c21`: the GI50 turned out to be 350 nM with HeLa; 230 nM in the assay with Jurkat; 740 nM in the assay on MCF7; 120 nM in the assay with A549; 70 nM with LoVo; 80 nM in assay [1]. Besides, the results for the 50% growth inhibitory concentration (GI50) with SK-MEL and with PC-3 were 80 nM and greater than 10000 nM, respectively.

By GI50 is commonly meant the concentration at which growth is held to half of that of the control.
